Source: PubChem
Compounds with a hit are over-represented: about 1.1% of the library has one in this group of screens.
TbHK1 inh = blocks Trypanosoma brucei hexokinase 1 activity. 220,000 tested, 0.11% active. AID 1430. recombinant TbHK1, G6PDH-coupled NADH A340. inhibition, % at 10 µM;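 active means inhibition of 50% or more in the single-dose primary screen; inactive means inhibition below 50%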
KLK5 inh = blocks human kallikrein 5 protease activity; AID 873; inhibition, % at 5 µM; Q9Y337; 210,000 tested, 0.59% active; recombinant hK5, fluorogenic AMC substrate cleavage;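 active means inhibition of 40% or more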
Thrombin inh = inhibitors of human thrombin. P00734. 220,000 tested, 0.26% active. alpha-thrombin, Boc-VPR-AMC fluorogenic substrate cleavage. inhibition, % at 5 µM;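 active means inhibition at or above 40%; inactive means inhibition below 40%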
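Material: human alpha-thrombin protein. Incubation: reaction at ambient temperature. Technique: fluorescence of released AMC, ex 355 nm, em 460 nm. Control set: no-compound enzyme wells and no-enzyme blanks. Also added: Boc-VPR-AMC substrate, 15 µM final. Buffer or medium: pH 7.5 Tris (50 mM) with NaCl 150 mM, Tween 20 0.05%.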
FXIIa inh = factor XIIa (human) inhibition; 220,000 tested, 0.3% active; P00748; inhibition, % at 5 µM; purified FXIIa, Boc-QGR-AMC fluorogenic substrate, 2 h; AID 800; in the data active means inhibition above about 40%
Target sequence (P00748 20-372 limits assumed): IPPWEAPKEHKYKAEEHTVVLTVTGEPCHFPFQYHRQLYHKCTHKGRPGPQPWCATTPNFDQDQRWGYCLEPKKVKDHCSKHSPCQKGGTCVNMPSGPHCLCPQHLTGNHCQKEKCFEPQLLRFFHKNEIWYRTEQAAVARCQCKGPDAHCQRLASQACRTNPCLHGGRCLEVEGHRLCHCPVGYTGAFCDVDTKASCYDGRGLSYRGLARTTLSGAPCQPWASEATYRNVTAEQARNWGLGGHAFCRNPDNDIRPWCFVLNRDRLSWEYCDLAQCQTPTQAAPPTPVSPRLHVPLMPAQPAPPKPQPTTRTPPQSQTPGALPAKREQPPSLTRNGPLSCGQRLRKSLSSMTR
Target sequence (P00748 373-615 limits assumed): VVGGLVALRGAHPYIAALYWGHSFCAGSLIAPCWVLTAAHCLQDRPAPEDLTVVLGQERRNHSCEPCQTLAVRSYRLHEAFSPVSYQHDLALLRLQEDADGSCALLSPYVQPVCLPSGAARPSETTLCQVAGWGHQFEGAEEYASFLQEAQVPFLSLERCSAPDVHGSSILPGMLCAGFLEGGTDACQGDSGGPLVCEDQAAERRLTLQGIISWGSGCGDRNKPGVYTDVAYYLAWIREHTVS
FXIa inh 1536 = factor XIa (human) inhibition; P03951; purified FXIa, Boc-Glu-Ala-Arg-AMC fluorogenic substrate; inhibition, % at 5 µM; 220,000 tested, 0.14% active; AID 798;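 active means inhibition of at least 40%; inactive means inhibition below 40%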;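 further: fluorescence of freed AMC excited at 355 nm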
G6PDH ctr = counter-screen for TbHK1 inhibitors: Leuconostoc G6PDH inhibition. 210 tested, 7% active. inhibition, % at 10 µM. AID 2516. shares compounds with TbHK1 inh. purified G6PDH, NADH absorbance, 1 h;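 active means at least 50% inhibition in the glucose-6-phosphate dehydrogenase coupled counterscreen; inconclusive means no clear call, values can overlap the other calls; inactive means inhibition below 50%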
TbHK1 rescreen = confirmation of Trypanosoma brucei hexokinase 1 inhibitors; shares compounds with TbHK1 inh; recombinant TbHK1, G6PDH-coupled NADH A340 absorbance; inhibition, % at 10 µM; 210 tested, 10% active; AID 2560;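 active means inhibition of at least 50% in both of the two screening runs; inconclusive means at least 50% in one run, below 50% in the other; inactive means inhibition below 50% in both runs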
Large screens that a line does not name were inactive (follow-up assays come after a bar, where shown).

CCCCC(=O)NC(=S)NNS(=O)(=O)c1ccccc1	TbHK1 inh 56 | G6PDH ctr inactive | TbHK1 rescreen inactive
COC(=O)C1C(c2ccccc2)C(C(=O)N2CCN(C)CC2)C1c1ccccc1 (centres undefined)	TbHK1 inh 53 | G6PDH ctr inactive | TbHK1 rescreen inactive
COc1ccccc1NC(=O)c1coc(=O)c(Br)c1	none
Cc1cc(=O)n2ccsc2n1	none
Cc1ccc(S(=O)(=O)n2nc(-c3ccco3)nc2N)cc1	none
CN(C)c1ccc2nc3ccc(=[N+](C)C)cc-3sc2c1	TbHK1 inh 75 | G6PDH ctr 128 | TbHK1 rescreen 77
COc1cccc(CNC(=O)c2ccc3nc[nH]c3c2)c1	TbHK1 inh 67 | G6PDH ctr inactive | TbHK1 rescreen inactive
COc1ccc(C(=O)Nc2ccc(S(=O)(=O)NC(C)=O)cc2)cc1[N+](=O)[O-]	none
O=C(Cn1sc2ccccc2c1=O)NC12CC3CC(CC(C3)C1)C2	TbHK1 inh 66 | G6PDH ctr inactive | TbHK1 rescreen 85
CCN1CCN(c2oc(-c3ccco3)nc2C#N)CC1	none
CC(C)N(C(=O)c1ccc(C(=O)Nc2ccc([N+](=O)[O-])cc2)cc1)C(C)C	TbHK1 inh 56 | G6PDH ctr inactive | TbHK1 rescreen inactive
CCCCc1ccc(/C=C2/C(=O)ON=C2c2ccccc2)s1	TbHK1 inh 55 | G6PDH ctr inactive | TbHK1 rescreen 55
C=CCOc1ccc(Br)cc1CNC(C)(C)C	none (no result: Thrombin inh)
Cc1n[nH]c(=O)nc1NC(C)c1ccccc1 (centres undefined)	TbHK1 inh 51 | G6PDH ctr inactive | TbHK1 rescreen inactive
Cc1ccc(OCC(=O)Nc2ccc(N3CCN(C(=O)c4ccco4)CC3)cc2)cc1	none
CCNC(=O)NC(=O)CSc1ccc(NC(C)=O)cc1	TbHK1 inh 74 | G6PDH ctr inactive | TbHK1 rescreen inactive
O=C(COc1ccc2ccc(=O)oc2c1)N1CCc2ccccc21	none
CC(c1ccccc1)n1c(-c2ccncc2)n[nH]c1=S (centres undefined)	none
Cc1cc2nc3ccc(=[N+](C)C)cc-3sc2cc1N	TbHK1 inh 66 | G6PDH ctr 126 | TbHK1 rescreen 77
O=C(Nc1ccccn1)c1ccc([N+](=O)[O-])o1	none
COCCSc1ccccc1C(=O)NCc1cccnc1	none
CCS(=O)(=O)c1ccc(O)c(NC(=O)Nc2ccccc2)c1	TbHK1 inh 50 | G6PDH ctr inactive | TbHK1 rescreen inactive
Cc1cc(C)c2c(=O)n(CC(=O)Nc3ccc(Br)c(C)c3)sc2n1	TbHK1 inh 51 | G6PDH ctr inactive | TbHK1 rescreen inactive
C=CCn1c(SCC(=O)NCC(=O)OCC)nnc1-c1ccccn1	TbHK1 inh 50 | G6PDH ctr inactive | TbHK1 rescreen inactive
COc1ccc(CCNC(=O)Cn2nnc(-c3ccc(N4CCOCC4)cc3)n2)cc1OC	TbHK1 inh 51, KLK5 inh 126 | G6PDH ctr inactive | TbHK1 rescreen inactive
O=[N+]([O-])c1ccc(Nc2ccccc2)nc1	none
COc1ccc(/C=N/NC(=O)c2cccc(NC(C)=O)c2)c(C(=O)O)c1OC	none
O=C(NC(=S)NNS(=O)(=O)c1ccccc1)c1ccc([N+](=O)[O-])cc1	TbHK1 inh 76 | G6PDH ctr inactive | TbHK1 rescreen inactive
O=C(O)COc1ccccc1C(Nc1ccccn1)c1cc(Cl)c2cccnc2c1O (centres undefined)	TbHK1 inh 76 | G6PDH ctr inactive | TbHK1 rescreen inactive
Cc1ccc(N=Nc2ccc(O)c3ncccc23)cc1	TbHK1 inh 81 | G6PDH ctr inactive | TbHK1 rescreen inactive
N#Cc1c(NC(=O)c2ccccc2)sc2c1CCC2	none
O=C(CSc1n[nH]c(-c2ccccc2O)n1)N1CCCc2ccccc21	TbHK1 inh 64 | G6PDH ctr inactive | TbHK1 rescreen inactive
OCC1N=C(c2ccccn2)OC1c1ccccc1 (centres undefined)	TbHK1 inh 56 | G6PDH ctr inactive | TbHK1 rescreen inactive
O=C(O)CCn1nnc(-c2cccs2)n1	TbHK1 inh 54 | G6PDH ctr inactive | TbHK1 rescreen inactive
Cc1ccc(OCC(=O)Nc2ccccc2F)cc1C	none
O=c1cc(-c2ccccc2)nc2cc(-c3ccco3)[nH]n12	none
C#CCOCCOCCOCCNc1nc(N2CCN(C(=O)C(Cc3cc4ccccc4[nH]3)n3cc(C(N)Cc4ccc(O)cc4)nn3)CC2)nc(N2CCN(C(=O)C(Cc3cc4ccccc4[nH]3)n3cc(C(N)Cc4ccc(O)cc4)nn3)CC2)n1 (centres undefined)	TbHK1 inh 53 | G6PDH ctr 88 | TbHK1 rescreen inactive
COc1cc(CCC(=O)OCC(N)=O)cc(OC)c1OC	TbHK1 inh 56 | G6PDH ctr inactive | TbHK1 rescreen inactive
S=C(Nc1cccc(Cl)c1)N(CCCN1CCCC1)Cc1cccn1Cc1ccc(Cl)cc1	TbHK1 inh 51 | G6PDH ctr inactive | TbHK1 rescreen inactive
CCOC(=O)NC(NC(=O)OCC)C(=O)c1ccccc1	TbHK1 inh 65 | G6PDH ctr inactive | TbHK1 rescreen inactive
CCOC(=O)C1=C(C)N=C2SCCC(=O)N2C1c1sccc1C (centres undefined)	none
CCOC(=O)CNC(=O)CSc1nnc(-c2ccco2)n1N	TbHK1 inh 51 | G6PDH ctr inactive | TbHK1 rescreen inactive
Cc1occc1-c1nnc(SCC(=O)O)n1-c1ccccc1	none
CCN(CC)c1ccc2cc(-c3nc4ccccc4[nH]3)c(=O)oc2c1	TbHK1 inh 68 | G6PDH ctr 111 | TbHK1 rescreen 84
C=CCN(CC=C)C(=O)c1c(OC)cccc1OC	none
CC(c1nnc(SCC(=O)Nc2cccnc2Cl)n1Cc1ccccc1)N(C)C (centres undefined)	none
c1ccc(COC(CN2CCCCCC2)CN2CCCCCC2)cc1	none
O=C1N=C2N(CCN3CCCCC3)c3ccccc3N2/C1=C\c1ccc([N+](=O)[O-])o1	none
CN(Cc1cccc(Cl)c1Cl)c1ccc(S(=O)(=O)N2CCCCC2)cc1[N+](=O)[O-]	none
O=C(NC(=S)NNS(=O)(=O)c1ccccc1)c1ccccc1[N+](=O)[O-]	TbHK1 inh 65 | G6PDH ctr inactive | TbHK1 rescreen inactive
CCCCCC(C(=O)O)C(C)CC(=O)NC1CCCCC1 (centres undefined)	TbHK1 inh 63 | G6PDH ctr inactive | TbHK1 rescreen inactive
C=CCn1c(SCC(N)=O)nnc1-c1cnccn1	none
CN(C)S(=O)(=O)c1cccc(NC(=S)NN=C(Cc2ccccc2)Cc2ccccc2)c1	TbHK1 inh 51 | G6PDH ctr inactive | TbHK1 rescreen inactive
CC(C)CCN1CCN(Cc2cccc(C(F)(F)F)c2)CC1CCO (centres undefined)	none
C=CCNC(=O)C1COc2ccccc2O1 (centres undefined)	none
Cc1cccc(C(=O)NC(=S)NNC(=O)Cc2ccccc2)c1	TbHK1 inh 67 | G6PDH ctr inactive | TbHK1 rescreen inactive
O=c1c(O)cccc2cc(O)c(O)c(O)c12	TbHK1 inh 70 | G6PDH ctr inactive | TbHK1 rescreen inconclusive
O=C(CN1CCN(Cc2ccccc2Cl)CC1)N/N=C/c1cccs1	none
